Tests used:
[1] = folding enthalpy; higher = less favourable; fluorescence melt of hairpins on a sequencing array, two-state fit; conditions: sodium 0.088 M
Summary of the method: (§1)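 In 50 mM Na-HEPES pH 8.0 containing 25 mM NaCl, hairpins from the library on a sequenced MiSeq flow cell were imaged for Cy3 fluorescence at 2.5 °C steps up to 60 °C, with Cy3 and quencher oligos annealed. After normalisation to pre-quench Cy3 and to control constructs, two-state fits with bootstrapping gave melting temperature and folding enthalpy. Four replicates were combined by inverse-variance weighting, and fitted temperatures were shifted up by 9.35 °C to match UV melts.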

[2] = melting temperature; fluorescence melt of hairpins on a sequencing array, two-state fit, raised by 9.35 °C to match UV melts; conditions: sodium 0.088 M
Summary of the method: as §1

| Sequence | folding enthalpy [1] [kcal/mol] | Tm [2] [°C] |
| --- | --- | --- |
| GCATGGCGAAAGCCCCGC ((..(((....)))..)) | -12.4 | 29.6 |
| GCTAACGAAAGTTAGC ((((((....)))))) | -35.1 | 66.8 |
| GATCATGCCAATGATC ((((((....)))))) | -45.4 | 58.5 |
| GATCCGCCGCCGGATC ((((((....)))))) | -42.4 | 59 |
| GTCGTAGGAAACTATGAC (((.(((....))).))) | -35.4 | 45.2 |
| GCGTTTTCACGC ((((....)))) | -24.6 | 54.2 |
| GGTATCGGAAACGGTATC (.((.((....)).)).) | -26.1 | 30.9 |
| GATCCCCCGGGGATC ((((((...)))))) | -31.5 | 64.8 |
| GGATACGCGAAAGCGTCC (((..(((....)))))) | -8.9 | 33 |
| GATGGCGAAAGCCCGATC ((((((....)))..))) | -9.89 | 27.7 |
| GATCGAGGAAACTCAATC (((.(((....))).))) | -10.2 | 25.9 |
| GTCGCCGAAAGGCTAGAC ((((((....)))..))) | -16.8 | 47.1 |
| GATCAGATCACTGATC ((((((....)))))) | -28.6 | 49.9 |
| GAAAGCGCGAAAGCGTTC (((..(((....)))))) | -7.58 | 28.3 |
| GGAATAGGAAACTGTTCC ((((.((....)).)))) | -33 | 42.9 |
| GTAGAAACGAAAGTTTAC (((..(((....)))))) | -15.8 | 27.4 |
| GTCACTCGAAAGAGCGAC (((.(((....))).))) | -43.5 | 51.5 |
| GTTTTCGAAAGAAACAAC ((((((....)))..))) | -11.7 | 26.6 |
| GTCGTAGGAAACTGTGAC (((..((....))..))) | -16.6 | 30.8 |
| GTGCGCTCGAAAGAGCAC (((..(((....)))))) | -14.1 | 59.9 |
| GTACCCGAAAGGGACTAC ((((((....)))..))) | -14.3 | 45.8 |
| CTTAGGAAACTAAG (((((....))))) | -11.4 | 33.4 |
| GCAATCGGAAACGGTTGC ((((.((....)).)))) | -43.8 | 55.8 |

| Sequence | folding enthalpy [1] [kcal/mol] | Tm [2] [°C] |
| --- | --- | --- |
| GCACGTGGAAACGCGTGC (((((.(....).))))) | -45.1 | 64.6 |
| GCTGGGCGAAAGCCTAGC (((.(((....))).))) | -31.5 | 66.2 |
| GTCCTCCGAAAGGATGAC (((.(((....))).))) | -30.7 | 48.6 |
| GCTGAGGAAACTCAGC ((((((....)))))) | -37.7 | 63.5 |
| GCAAGTCGAAAGACGTGC (((.(((....))).))) | -39.8 | 55.8 |
| GAAGGTGGAAACATCTTC ((((.((....)).)))) | -30.8 | 41.6 |
| GCAAGGCGAAAGCATGGC ((.(.((....)).).)) | -18 | 47.8 |
| GTAGGTGCGAAAGCATAC (((..(((....)))))) | -8.27 | 31.1 |
| GTTTCCGAAAGGACAAC ((((((....))).))) | -16.6 | 39.6 |
| GGGGCCGGAAACGGCCTC (.(((((....))))).) | -10.4 | 69.2 |
| GTTTTTGGAAACAAGAAC (((.(((....))).))) | -19.6 | 32.7 |
| GATCTGCAGACAGATC ((((((....)))))) | -40 | 51.2 |
| GGTTGGCGAAAGCCGACC (((.(((....))).))) | -29.3 | 69.3 |
| TGCCAGAAATGGCA (((((....))))) | -16.5 | 55.1 |
| GCGAAGCGAAAGCATTGC ((.(.((....)).).)) | -7.27 | 39.1 |
| GGAACGCGAAAGCGTCC (((.(((....)))))) | -13.4 | 53.8 |
| GTAAGCGGAAACGCTTGC (.(((((....))))).) | -22.7 | 54.1 |
| GTAGTCGAAAGACCTAC ((((((....))).))) | -18.9 | 36.8 |
| GAGAGACGAAAGTCCTC (((.(((....)))))) | -17.9 | 46.9 |
| GGTGCGGGAAACCGTGCC ((..(((....)))..)) | -46.1 | 53.1 |
| GGCGTACGAAAGTAGCC (((.(((....)))))) | -32.6 | 65.5 |
| GCTCGAGCGAAAGCTAGC (((..(((....)))))) | -13.2 | 39.1 |
| GCCAGTCGAAAGACGGC (((.(((....)))))) | -33.8 | 61.6 |

| Sequence | folding enthalpy [1] [kcal/mol] | Tm [2] [°C] |
| --- | --- | --- |
| GGCCAGACGAAAGTCGCC (((..(((....)))))) | -13.3 | 54.1 |
| GTTGGCGCGAAAGCGAAC (((..(((....)))))) | -12.9 | 45.9 |
| GTTGACGAAAGTCCAAC ((((((....))).))) | -17.7 | 40.9 |
| GATCATGACTATGATC ((((((....)))))) | -48.6 | 54.2 |
| GATCCCGAAAGGGTATC ((((((....))).))) | -15.8 | 45.5 |
| GAACCCGGAAACGGGCTC ((.((((....)))).)) | -15.4 | 47.3 |
| GCCAGGCGAAAGCCATGC ((..(((....)))..)) | -13.6 | 42.3 |
| GCAGAGGCGAAAGCCTGC (((..(((....)))))) | -14.5 | 56.7 |
| GTCATGGGAAACCATGGC (.(((((....))))).) | -24.1 | 53.2 |
| GGCTATCCGAAAGGAGCC (((..(((....)))))) | -27.3 | 47.1 |
| GTCAGCGAAAGCTTAGAC ((((((....)))..))) | -15.3 | 40 |
| GCGTTTGGAAACAGATGC ((.(.((....)).).)) | -17.6 | 30.1 |
| GATCTTCCTAAAGATC ((((((....)))))) | -31.7 | 43.7 |
| GCATACGGAAACGCATGC ((((.((....)).)))) | -34.5 | 48.5 |
| GATCAAGATTTGATC ((((((...)))))) | -29.6 | 40.7 |
| GATCCTAGAAGGATC ((((((...)))))) | -40.9 | 53.4 |
| GCGAGGTCGAAAGACCGC (((..(((....)))))) | -9.59 | 54.3 |
| GTGGACGAAAGTCGGCAC ((((((....)))..))) | -15.5 | 39.8 |
| GTAAGAGCGAAAGCTTAC (((..(((....)))))) | -14.9 | 33.5 |
| CAAACGAAAGTTTG (((((....))))) | -23 | 53 |
| GCCAACGAAAGTTTAGGC ((((((....)))..))) | -28.2 | 43.8 |
| GGAGACGAAAGTCCGTCC ((((((....)))..))) | -12.4 | 32.5 |
| GAGCCAGGAAACTAGCTC ((((.((....)).)))) | -26.2 | 37.4 |

— the array DNA melting data of Ke et al. (doi:10.1101/2024.01.08.574731)
